# Read-outs that look alike come from different tables or passages of the source.
# Experiments:
# [1] = system: RSV infection; assay: Clinical course of RSV infection; assay type: in vivo, human; settings: JNJ-8678 (combined)
# Summary of the method: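 Infants (>1 to ≤24 months, term-born, hospitalised ≤72 h before randomisation with PCR-confirmed RSV) got oral drug or placebo once daily for 7 days (4:1 randomisation) and were followed 28 days. Outcomes were hospital stay and time to clinical stability: the latest of end of supplemental oxygen, end of supplemental feeding, normal heart rate and normal respiratory rate. Times were shown as Kaplan-Meier curves. Clinician and caregivers completed PRESORS symptom questionnaires electronically.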
# [2] = assay type: in vivo, human
# Summary of the method: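 Population PK model built in adults and scaled to paediatrics, fitted to sparse heel- or finger-prick capillary samples. Weight-based oral doses were given once daily for 7 days in three age cohorts (≥6–≤24, 3–<6, >1–<3 months). Doses were escalated after data review committee assessment of PK and safety. AUC24h, Cmin and Cmax were estimated at day 1 and day 7, as mean with CV%.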
# [3] = cohort 1a (≥6 to ≤24 mo), 2 mg/kg QD oral, n=4, Day 1
# [4] = cohort 1a (≥6 to ≤24 mo), 2 mg/kg QD oral, n=4, Day 7
# [5] = cohort 1b (≥6 to ≤24 mo), 6 mg/kg QD oral, n=4, Day 1
# [6] = cohort 1b (≥6 to ≤24 mo), 6 mg/kg QD oral, n=4, Day 7
# [7] = cohort 1c (≥6 to ≤24 mo), 8 mg/kg QD oral, n=4, Day 1
# [8] = cohort 1c (≥6 to ≤24 mo), 8 mg/kg QD oral, n=4, Day 7
# [9] = cohort 2a (≥3 to <6 mo), 1.5 mg/kg QD oral, n=4, Day 1
# [10] = cohort 2a (≥3 to <6 mo), 1.5 mg/kg QD oral, n=4, Day 7
# [11] = cohort 2b (≥3 to <6 mo), 4.5 mg/kg QD oral, n=4, Day 1
# [12] = cohort 2b (≥3 to <6 mo), 4.5 mg/kg QD oral, n=4, Day 7
# [13] = cohort 2c (≥3 to <6 mo), 6 mg/kg QD oral, n=1, Day 1
# [14] = cohort 2c (≥3 to <6 mo), 6 mg/kg QD oral, n=1, Day 7
# [15] = cohort 3a (>1 to <3 mo), 1 mg/kg QD oral, n=4, Day 1
# [16] = cohort 3a (>1 to <3 mo), 1 mg/kg QD oral, n=4, Day 7
# [17] = cohort 3b (>1 to <3 mo), 3 mg/kg QD oral, n=4, Day 1
# [18] = cohort 3b (>1 to <3 mo), 3 mg/kg QD oral, n=4, Day 7
# [19] = cohort 3c (>1 to <3 mo), 5 mg/kg QD oral, n=4, Day 1
# [20] = cohort 3c (>1 to <3 mo), 5 mg/kg QD oral, n=4, Day 7
# [21] = cohort 1d (≥6 to ≤24 mo), 9 mg/kg QD oral, n=4, Day 1
# [22] = cohort 1d (≥6 to ≤24 mo), 9 mg/kg QD oral, n=4, Day 7
compound,measurement,setting,value
CS(=O)(=O)CCCn1c(Cn2c(=O)n(CC(F)(F)F)c3ccncc32)cc2cc(Cl)ccc21 [JNJ-53718678],Median time to clinical stability following the start of study treatment,[1]; placebo 56.7 hours,47.4 h
same,Median length of hospital stay,[1]; placebo 77.5 hours,77.7 h
same,Time after which all patients were clinically stable,[1]; placebo 121.1 hours,123.5 h
same,Maximum length of hospital stay observed,[1]; placebo 144.5 hours,150.4 h
same,Mean AUC24h (CV%),[2]; [3],6047.2 (17.5) ng × h/mL
same,Mean Cmax (CV%),[2]; [3],546.8 (35.7) ng/mL
same,Mean Cmin (CV%),[2]; [3],81.4 (58.8) ng/mL
same,Mean AUC24h (CV%),[2]; [4],7738.8 (27.4) ng × h/mL
same,Mean Cmax (CV%),[2]; [4],721.3 (31.2) ng/mL
same,Mean Cmin (CV%),[2]; [4],114.0 (77.7) ng/mL
same,Mean Cmax (CV%),[2]; [5],1960.5 (58.1) ng/mL
same,Mean Cmin (CV%),[2]; [5],155.5 (89.3) ng/mL
same,Mean Cmax (CV%),[2]; [6],3304.2 (12.3) ng/mL
same,Mean Cmin (CV%),[2]; [6],225.7 (66.5) ng/mL
same,Mean Cmax (CV%),[2]; [7],3346.9 (13.0) ng/mL
same,Mean Cmin (CV%),[2]; [7],244.1 (90.4) ng/mL
same,Mean Cmax (CV%),[2]; [8],4298.8 (11.2) ng/mL
same,Mean Cmin (CV%),[2]; [8],323.9 (95.7) ng/mL
same,Target exposures,"[2]; cohort 1c, ≥6–≤24 months, 8 mg/kg QD, AUC24h similar to adults",Cmin and Cmax target exposures were not reached
same,Mean AUC24h (CV%),[2]; [9],6658.4 (25.6) ng × h/mL
same,Mean Cmax (CV%),[2]; [9],727.5 (68.7) ng/mL
same,Mean Cmin (CV%),[2]; [9],88.3 (39.2) ng/mL
same,Mean AUC24h (CV%),[2]; [10],8620.9 (17.3) ng × h/mL
same,Mean Cmax (CV%),[2]; [10],938.0 (53.3) ng/mL
same,Mean Cmin (CV%),[2]; [10],124.0 (49.1) ng/mL
same,Mean Cmax (CV%),[2]; [11],2533.2 (25.0) ng/mL
same,Mean Cmin (CV%),[2]; [11],319.8 (16.9) ng/mL
same,Mean Cmax (CV%),[2]; [12],3021.8 (41.2) ng/mL
same,Mean Cmin (CV%),[2]; [12],363.0 (18.9) ng/mL
same,Mean Cmax (CV%),[2]; [13],2556.8 (…) ng/mL
same,Mean Cmin (CV%),[2]; [13],428.6 (…) ng/mL
same,Mean Cmax (CV%),[2]; [14],3131.0 (…) ng/mL
same,Mean Cmin (CV%),[2]; [14],517.3 (…) ng/mL
same,Mean AUC24h (CV%),"[2]; cohort 2c (≥3 to <6 mo), 6 mg/kg QD oral, n=1, Day 7, listed as JNJ-8678, 6 mg/kg",34 980 ng × h/mL
same,Mean AUC24h (CV%),[2]; [15],4495.6 (4.8) ng × h/mL
same,Mean Cmax (CV%),[2]; [15],374.2 (18.5) ng/mL
same,Mean Cmin (CV%),[2]; [15],72.6 (41.1) ng/mL
same,Mean AUC24h (CV%),[2]; [16],5827.0 (12.3) ng × h/mL
same,Mean Cmax (CV%),[2]; [16],498.0 (13.2) ng/mL
same,Mean Cmin (CV%),[2]; [16],100.9 (46.3) ng/mL
same,Mean Cmax (CV%),[2]; [17],958.2 (15.2) ng/mL
same,Mean Cmin (CV%),[2]; [17],342.9 (14.3) ng/mL
same,Mean Cmax (CV%),[2]; [18],1671.2 (14.6) ng/mL
same,Mean Cmin (CV%),[2]; [18],650.2 (15.5) ng/mL
same,Mean Cmax (CV%),[2]; [19],1866.6 (51.7) ng/mL
same,Mean Cmin (CV%),[2]; [19],458.7 (54.9) ng/mL
same,Mean Cmax (CV%),[2]; [20],3001.8 (25.1) ng/mL
same,Mean Cmin (CV%),[2]; [20],929.0 (62.1) ng/mL
same,Mean AUC24h (CV%),"[2]; cohort 3c (>1 to <3 mo), 5 mg/kg QD oral, n=4, Day 7, listed as JNJ-8678, 5 mg/kg",39 627 ng × h/mL
same,Mean Cmax (CV%),[2]; [21],2371.8 (70.8) ng/mL
same,Mean Cmin (CV%),[2]; [21],333.2 (62.3) ng/mL
same,Mean Cmax (CV%),[2]; [22],3389.4 (52.9) ng/mL
same,Mean Cmin (CV%),[2]; [22],615.9 (75.2) ng/mL
same,Mean AUC24h (CV%),"[2]; cohort 1d (≥6 to ≤24 mo), 9 mg/kg QD oral, n=4, Day 7, listed as JNJ-8678, 9 mg/kg",35 840 ng × h/mL

# Source: publication PMC7744997 (Clinical Infectious Diseases: An Official Publication of …, 2020)
